A short description of data set [1]: Apparent intrinsic clearance in human liver microsomes. It counts as ADME, microsome. The settings on record: read-out: CLH(app). A general note: Liver microsomes are a subcellular fraction often used to study metabolism.
Data set [2] relates to Plasma. The data set can be described thus: Drug uptake in rat plasma at 5 to 250 mg/kg/day, po up to 15 days by microscopic method. In kind it is ADME, organism-based. The settings on record: in vivo, 360 h. A digest of the protocol:
(§1)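 Exploratory rat toxicity study, oral dosing at 5, 50 and 250 mg/kg/day for up to 15 days, with microscopic examination of heart and vasculature and measurement of plasma and brain exposure.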

For data set [3], the system named is Brain. The data set can be described thus: Drug uptake in rat brain at 5 to 250 mg/kg/day, po up to 15 days by microscopic method. It counts as ADME, organism-based. As to conditions: in vivo, 360 h. A digest of the protocol:
as §1

Data set [4] is filed under the species Canis familiaris. The data set can be described thus: Toxicity in dog assessed as effect on CNS up to 1 month by microscopic method. As to conditions: in vivo. Also on record: species or system Canis lupus familiaris.
Data set [5] is filed under the species Canis familiaris. Nature of the data set: Cardiotoxicity in dog up to 1 month by microscopic method. It counts as toxicity, Canis lupus familiaris.
Data set [6] deals with Rattus norvegicus. The data set can be described thus: Reversal of MK-801-induced disruption of low frequency cortical delta oscillation in Sprague-Dawley rat brain at 0.03 mg/kg, iv in early time point measured up to 55 mins by electrophysiology method. In kind it is functional, organism-based.
Data set [7] has as its system Rattus norvegicus. The data set can be described thus: Effect on risperidone-induced antipsychotic activity in Long Evans rat at 0.32 to 3.2 mg/kg, sc by conditioned avoidance responding assay. It counts as functional, organism-based. A digest of the protocol:
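Rats dosed SC at 0.32, 1.0 and 3.2 mg/kg; conditioned avoidance responding also run in combination with risperidone 0.032 mg/kg.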

Data set [8] has as its system Rattus norvegicus. The data set can be described thus: Reversal of ketamine-induced working memory deficit in Long Evans rat assessed as unbound brain concentration required to show effect at 0.32 mg/kg, sc by radial arm maze assay. It counts as functional, organism-based. A digest of the protocol: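 Rats trained in a radial arm maze working-memory task, with deficit induced by ketamine. Compound dosed sc; errors compared with vehicle + ketamine. N = 20–23 per group, Hochberg test. Cbu at the tested doses estimated from satellite pharmacokinetic animals.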

For data set [9], the species on record is Mus musculus. The data set can be described thus: Increase in cGMP level in CD-1 mouse brain cortex by immunoassay. In kind it is functional. A digest of the protocol:
(§2)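 CD-1 mice dosed SC (solution in 20% SBE-β-CD with 2 molar equivalents 1N HCl, 1 mL/kg); euthanized by focused microwave irradiation of brain; cortex, striatum, hippocampus homogenized in 0.5 N HCl, centrifuged; cyclic nucleotides in supernatant by enzyme immunoassay. Unbound brain exposure from satellite animals; dose-response and time-course data combined with linear model; one-way ANOVA with Fisher's PLSD.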

Data set [10] is filed under the species Mus musculus. The data set can be described thus: Effect on cAMP level in CD-1 mouse brain cortex by immunoassay. In kind it is functional. A digest of the protocol:
as §2
In general terms: cAMP levels reflect the balance of adenylyl cyclase and phosphodiesterase activity.

Data set [11] deals with Mus musculus. The data set can be described thus: In vivo effect on phosphorylated CREB level in CD-1 mouse brain cortex by immunoassay. It counts as functional, organism-based.
The species named for data set [12] is Mus musculus. Nature of the data set: Increase in cGMP level in CD-1 mouse brain striatum assessed per nM of unbound brain concentration by immunoassay. In kind it is functional. A digest of the protocol:
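CD-1 mice given compound; brains fixed by focused microwave irradiation, and cortex, striatum and hippocampus dissected and homogenized in 0.5 N HCl, then centrifuged. cGMP in the supernatant measured by enzyme immunoassay. Unbound brain concentration taken from satellite animals. Dose-response and time-course data combined, and a linear Cbu–cGMP model fitted. The Cbu E50 is the projected Cbu giving a 50% rise in cGMP. Statistics by one-way ANOVA with Fisher's PLSD, p<0.05.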

Data set [13] deals with T1, Cytochrome P450 2B6 (Homo sapiens, UniProt P20813).
T1 sequence (P20813 whole entry): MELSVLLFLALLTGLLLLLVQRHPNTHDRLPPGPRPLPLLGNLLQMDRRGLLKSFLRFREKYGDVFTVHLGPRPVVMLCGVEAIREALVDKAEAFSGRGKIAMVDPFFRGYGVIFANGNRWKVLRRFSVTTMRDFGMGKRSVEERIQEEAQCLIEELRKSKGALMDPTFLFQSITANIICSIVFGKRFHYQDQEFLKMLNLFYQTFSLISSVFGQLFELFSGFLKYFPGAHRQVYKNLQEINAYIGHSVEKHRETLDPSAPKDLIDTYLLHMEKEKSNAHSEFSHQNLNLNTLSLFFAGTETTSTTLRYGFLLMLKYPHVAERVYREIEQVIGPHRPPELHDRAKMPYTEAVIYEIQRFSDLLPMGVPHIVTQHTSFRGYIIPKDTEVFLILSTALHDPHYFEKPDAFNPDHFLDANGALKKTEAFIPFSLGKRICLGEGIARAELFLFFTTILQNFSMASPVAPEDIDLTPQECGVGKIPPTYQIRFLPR
The data set can be described thus: Inhibition of recombinant human CYP2B6. It counts as ADME. As to conditions: recombinant enzyme.

Data set [14] concerns the target Cytochrome P450 2C19 (Homo sapiens, UniProt P33261). The data set can be described thus: Time-dependant inhibition of recombinant human CYP2C19. In kind it is ADME. As to conditions: recombinant enzyme.
Data set [15] in a line: Ratio of unbound brain concentration to unbound plasma concentration in sc dosed CD-1 mouse. It counts as ADME, organism-based. As to conditions: brain and plasma, read-out: K(p,uu,brain). A digest of the protocol: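 Compound given sc to mice, iv and/or sc to rats, po to dogs and sc to monkeys; sc doses as a solution in 20% SBE-BCD + 2 molar equiv 1N HCl. Plasma, whole brain and CSF taken at matched times from 2 min to 24 h and quantified by LC-MS/MS. Fraction unbound in plasma and brain homogenate (diluted 4-fold, dilution factor 5 applied) by 6 h equilibrium dialysis against phosphate buffer at 37°C.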

The nature of data set [16]: Ratio of unbound brain concentration to unbound plasma concentration in po dosed Cynomolgus monkey. It counts as ADME, organism-based, Macaca fascicularis. The settings on record: brain and plasma, read-out: K(p,uu,brain).
Data set [17] can be described thus: Tmax in Wistar Han rat at 5 mg/kg, po administered via gavage by LC-MS/MS analysis. It counts as ADME, organism-based. As to conditions: in vivo.
A short description of data set [18]: AUC (0 to infinity) in Wistar Han rat at 5 mg/kg, po administered via gavage by LC-MS/MS analysis. Also on record: dose 5 mg/kg, route oral, time infinity. The settings on record: in vivo. It counts as ADME, organism-based.
Data set [19] in a line: Plasma clearance in Wistar Han rat at 1 mg/kg, iv by LC-MS/MS analysis. It counts as ADME, organism-based. A digest of the protocol:
(§3)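 Single iv dose to male Wistar-Han rats (1 mg/kg) or dogs (0.3 mg/kg), given as a solution in 20% (w/v) SBECD with HCl. Dose volume 1 mL/kg in rats and 0.4 mL/kg in dogs. Blood taken by carotid artery cannula from 2 min to 24 h into K2EDTA (rat) or K3EDTA (dog) tubes. Plasma analysed by LC-MS/MS with positive electrospray after acetonitrile precipitation with internal standard.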

Data set [20] in a line: Terminal half life in Wistar Han rat at 1 mg/kg, iv by LC-MS/MS analysis. In kind it is ADME, organism-based. As to conditions: in vivo, read-out: beta t1/2 (converted). A digest of the protocol: as §3
Data set [21] can be described thus: Tmax in beagle dog at 5 mg/kg, po administered via gavage by LC-MS/MS analysis. In kind it is ADME, organism-based, Canis lupus familiaris. As to conditions: in vivo.
A short description of data set [22]: AUC (0 to infinity) in beagle dog at 0.3 mg/kg, iv by LC-MS/MS analysis. It counts as ADME, organism-based, Canis lupus familiaris. Also on record: dose 0.3 mg/kg, route intravenous, time infinity. The settings on record: in vivo. A digest of the protocol: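 Dogs received a single IV dose as a solution in 20% (w/v) sulfobutylether-β-cyclodextrin with hydrochloric acid, at 0.4 mL/kg. Blood was drawn by carotid artery cannula into K3EDTA at set times from 2 min to 24 h. Plasma was acetonitrile-precipitated with internal standard and run by positive-ESI LC-MS/MS against standards of 0.61–1250 ng/mL. AUC was extrapolated from time 0 to infinity.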

Data set [23] is described as follows: Plasma clearance in beagle dog at 0.3 mg/kg, iv by LC-MS/MS analysis. It counts as ADME, organism-based, Canis lupus familiaris. A digest of the protocol: as §3

Here are results for one molecule from ChEMBL document CHEMBL4024790 (J Med Chem, 2018).

Molecules are shown by their SMILES. Calls of active or inactive are those of the source. The calls are words filed in the database; no cut-off is given here.

Sequence of Cytochrome P450 2C19 (P33261 whole entry): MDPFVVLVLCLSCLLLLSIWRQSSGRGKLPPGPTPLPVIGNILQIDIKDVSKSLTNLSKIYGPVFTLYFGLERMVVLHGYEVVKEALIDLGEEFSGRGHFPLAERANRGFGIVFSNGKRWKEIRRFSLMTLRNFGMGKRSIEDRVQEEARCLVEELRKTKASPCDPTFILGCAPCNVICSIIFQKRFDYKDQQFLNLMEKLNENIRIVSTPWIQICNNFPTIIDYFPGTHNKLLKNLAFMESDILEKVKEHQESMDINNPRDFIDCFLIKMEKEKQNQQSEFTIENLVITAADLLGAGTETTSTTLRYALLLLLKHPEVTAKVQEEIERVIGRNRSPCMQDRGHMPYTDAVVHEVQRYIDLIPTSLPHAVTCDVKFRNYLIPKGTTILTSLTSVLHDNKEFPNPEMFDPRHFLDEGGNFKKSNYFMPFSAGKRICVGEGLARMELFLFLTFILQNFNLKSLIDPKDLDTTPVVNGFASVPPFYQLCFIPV

For orientation: Tmax means the time at which the peak concentration occurs. As usually defined, the AUC(0-inf) is the area under the concentration-time curve extrapolated to infinity. By clearance is commonly meant a measure of how efficiently the substance is removed, as volume per time. `Cc1nc(-c2cnn(C)c2-c2ccc(C(F)(F)F)cn2)c2c(N3CCC3)ncnn12` [PF-05180999]: the CLint scaled in [1] turned out to be 52 mL/min/kg. Besides, the Drug uptake entry in data set [2] and in data set [3] was “Active” throughout. Moreover, the Activity entry is “Toxic” in data set [4], “Non-Toxic” in data set [5], “Dose-dependent effect” in [9] and 0.51% in data set [12]. In addition, in data set [6], the result was Active. Also, the outcome in data set [7], in data set [10] and in data set [11] was inactive. Also, the Drug uptake(free) in [8] amounted to 12.5 nM. The “inhibition (INH)” value in [13] is recorded as “Not Active”. Besides, the TDI entry in data set [14] is recorded as “Not Active”. Also, the Kp uu amounted to 0.51 in [15] and 0.6 in data set [16]. In addition, the values for the Tmax in data set [17] and in data set [21] were 4.8 min and 15 min, respectively. In addition, the AUC(0-inf) was found to be 312 ng·h/mL in data set [18] and 431 ng·h/mL in data set [22]. For the same molecule, the clearance in [19] is 122 mL/min/kg; in [23], 12.3 mL/min/kg. Also, in data set [20], the half-life was 66 min.
